Reference: ChEMBL document CHEMBL3797028, “Novel S1P1 receptor agonists - Part 4: Alkylaminomethyl substituted aryl head groups” (Eur J Med Chem, 2016)

Legend:
Rattus norvegicus [1] = experiment: Change in circulating lymphocyte count in Wistar rat at 1 mg/kg administered as single dose through oral gavage after 24 hrs relative to control; type: functional
How it was run: (§1)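 Male Wistar rats (RccHan:WIST; n = 6) were given a single oral gavage dose of compound in DMSO plus 7.5% succinylated gelatine (final 5% DMSO). Blood lymphocytes were counted just before dosing and at later timepoints. Percent change was calculated per animal relative to the pre-dose value and compared with a vehicle-treated group, reported as the mean. A ±15% change was treated as baseline, and a reduction of about 60% or more as maximal.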

[2] = molecular target: Sphingosine 1-phosphate receptor 1 (Homo sapiens, UniProt P21453); experiment: Agonist activity at human recombinant S1PR1 expressed in CHO cell membranes assessed as [35S]GTPgammaS binding preincubated for 30 mins followed by [35S]GTPgammaS addition measured after 1 hr by topcount analysis
[3] = Plasma concentration in Wistar rat at 1 mg/kg administered as single dose through oral gavage after 3 hrs by LC-MS/MS analysis; type: ADME, organism-based
How it was run: (§2)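 Single oral gavage dose to male Wistar rats in DMSO/7.5% succinylated gelatine (final 5% DMSO). Blood was drawn into EDTA at the lymphocyte-count timepoints. Plasma was prepared at 3000 g for 10 min at 4 °C and analysed by LC-MS/MS after protein precipitation.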

[4] = Ratio of total drug level in brain to plasma in Wistar rat at 10 mg/kg administered as single dose through oral gavage after 2 hrs; type: ADME, organism-based; conditions: read-out: BPR
How it was run: (§3)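 Male Wistar rats (n = 2 per timepoint) were dosed orally at 10 mg/kg. At 2, 6 and 24 h they were anaesthetised with 5% isoflurane and sacrificed, and blood was taken for plasma. The brain was perfused via the carotid with 10 mL 0.9% NaCl, removed, and homogenised in an equal volume of ice-cold 0.1 M Na-phosphate pH 7.4. Samples were assayed by LC-MS/MS against blank-brain calibration. Brain/plasma ratio was calculated from these values, reported as the mean of 2.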

[5] = Plasma concentration in Wistar rat at 3 mg/kg administered as single dose through oral gavage after 6 hrs by LC-MS/MS analysis; type: ADME, organism-based; how it was run: as §2
Rattus norvegicus [6] = experiment: Change in circulating lymphocyte count in Wistar rat at 10 mg/kg administered as single dose through oral gavage after 24 hrs relative to control; type: functional; how it was run: as §1
[7] = molecular target: Sphingosine 1-phosphate receptor 5 (Homo sapiens, UniProt Q9H228); experiment: Agonist activity at S1PR5 (unknown origin)
[8] = Total plasma concentration in Wistar rat at 10 mg/kg administered as single dose through oral gavage after 6 hrs by LC-MS/MS analysis; type: ADME, organism-based; how it was run: as §3
Rattus norvegicus [9] = experiment: Change in circulating lymphocyte count in Wistar rat at 10 mg/kg administered as single dose through oral gavage after 96 hrs relative to control; type: functional; how it was run: as §1
[10] = molecular target: Sphingosine 1-phosphate receptor 3 (Homo sapiens, UniProt Q99500); experiment: Agonist activity at human recombinant S1PR3 expressed in CHO cell membranes assessed as [35S]GTPgammaS binding preincubated for 30 mins followed by [35S]GTPgammaS addition measured after 1 hr by topcount analysis; type: functional
How it was run: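 Membranes from CHO cells expressing recombinant human S1P1 or S1P3 were used. Buffer was 20 mM Hepes pH 7.4, 100 mM NaCl, 5 mM MgCl2, 0.1% fatty-acid-free BSA, 2.5% DMSO and 50 pM 35S-GTPgammaS. GDP was […] for S1P3. Compound was preincubated 30 min at rt, then incubated 1 h at rt with 35S-GTPgammaS. Bound label was collected by filtration and counted. Specific binding was taken against 10 uM S1P. EC50 was the 50%-of-specific-binding concentration, reported as the geometric mean of at least three independent duplicate runs.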

[11] = Selectivity ratio of EC50 for human recombinant S1PR3 expressed in CHO cell membranes to EC50 for human recombinant S1PR1 expressed in CHO cell membranes; type: cell-based
How it was run: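 Compound and membranes are pre-incubated 30 min at rt, then incubated 1 h at rt, filtered and counted. EC50 is the concentration giving 50% of S1P-defined specific binding, as the geometric mean of ≥3 independent duplicate runs. Ratio = EC50 S1PR3/EC50 S1PR1.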

[12] = Fraction unbound in Wistar rat plasma incubated for 6 hrs by LC-MS/MS based equilibrium dialysis method; type: ADME, cell-free
How it was run: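 Rapid equilibrium dialysis was run on a shaker for 6 h at 37 °C. The donor side held rat plasma (pH 7.2–7.6) or 1 mg/mL rat liver microsomes in phosphate buffer pH 7.4. The receiver side held phosphate buffer pH 7.4. Both sides were measured by LC-MS/MS to give free fraction and recovery.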

Plasma = experiment: Plasma concentration in Wistar rat at 1 mg/kg administered as single dose through oral gavage after 72 hrs by LC-MS/MS analysis; type: ADME, organism-based; conditions: in vivo, BLD = below limit of detection; how it was run: as §2
[13] = Total plasma concentration in Wistar rat at 10 mg/kg administered as single dose through oral gavage after 2 hrs by LC-MS/MS analysis; type: ADME, organism-based; how it was run: as §3
Rattus norvegicus [14] = experiment: Change in circulating lymphocyte count in Wistar rat at 1 mg/kg administered as single dose through oral gavage after 3 hrs relative to control; type: functional; how it was run: as §1
[15] = Apparent intrinsic clearance in Wistar rat liver microsomes at 1 uM after 2.5 to 15 mins by LC-MS/MS analysis in presence of NADPH; type: ADME; conditions: read-out: CLH(app)
How it was run: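 Compound at 1 uM starting concentration was depleted by 0.5 mg/mL rat liver microsomes in 100 mM sodium phosphate pH 7.4 at 37 °C, with shaking under air. Reactions were started with an NADPH-regenerating system. Samples were taken at 0, 2.5, 5, 10 and 15 min, quenched in ice-cold methanol and analysed by LC-MS/MS. CLint,app came from first-order decay fitting.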

[16] = Plasma concentration in Wistar rat at 3 mg/kg administered as single dose through oral gavage after 24 hrs by LC-MS/MS analysis; type: ADME, organism-based; how it was run: as §2
[17] = Plasma concentration in Wistar rat at 1 mg/kg administered as single dose through oral gavage after 6 hrs by LC-MS/MS analysis; type: ADME, organism-based; how it was run: as §2
[18] = Ratio of total drug level in brain to plasma in Wistar rat at 10 mg/kg administered as single dose through oral gavage after 6 hrs; type: ADME, organism-based; conditions: read-out: BPR; how it was run: as §3
Liver microsome = experiment: Unbound fraction corrected apparent intrinsic clearance in Wistar rat liver microsomes at 1 uM after 2.5 to 15 mins by LC-MS/MS analysis in presence of NADPH; type: ADME
How it was run: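 Apparent CLint was measured by microsomal substrate depletion: 1 uM start, 0.5 mg/mL rat liver microsomes, pH 7.4, 37 °C, NADPH-regenerating system, sampling 0–15 min, LC-MS/MS. It was then divided by the unbound microsomal fraction, which was determined by rapid equilibrium dialysis of 1 mg/mL microsomes for 6 h at 37 °C.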

[19] = Plasma concentration in Wistar rat at 10 mg/kg administered as single dose through oral gavage after 3 hrs by LC-MS/MS analysis; type: ADME, organism-based; how it was run: as §2
Rattus norvegicus [20] = experiment: Change in circulating lymphocyte count in Wistar rat at 3 mg/kg administered as single dose through oral gavage after 3 hrs relative to control; type: functional; how it was run: as §1
[21] = Total brain concentration in Wistar rat at 10 mg/kg administered as single dose through oral gavage after 6 hrs by LC-MS/MS analysis; type: ADME, organism-based; conditions: read-out: Drug uptake; how it was run: as §3
[22] = Plasma concentration in Wistar rat at 3 mg/kg administered as single dose through oral gavage after 3 hrs by LC-MS/MS analysis; type: ADME, organism-based; how it was run: as §2

Sequence of Sphingosine 1-phosphate receptor 1 (P21453 whole entry): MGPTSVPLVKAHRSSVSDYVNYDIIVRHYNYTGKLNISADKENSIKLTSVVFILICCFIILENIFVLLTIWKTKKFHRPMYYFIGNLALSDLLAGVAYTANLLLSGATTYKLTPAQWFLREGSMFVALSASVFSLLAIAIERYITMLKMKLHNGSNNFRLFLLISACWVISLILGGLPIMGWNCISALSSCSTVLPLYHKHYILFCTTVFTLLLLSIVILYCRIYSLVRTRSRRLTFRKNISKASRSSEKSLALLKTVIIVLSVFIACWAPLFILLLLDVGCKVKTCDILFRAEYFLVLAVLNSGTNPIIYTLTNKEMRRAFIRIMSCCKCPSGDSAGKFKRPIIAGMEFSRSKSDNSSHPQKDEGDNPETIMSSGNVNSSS
Sequence of Sphingosine 1-phosphate receptor 3 (Q99500 whole entry): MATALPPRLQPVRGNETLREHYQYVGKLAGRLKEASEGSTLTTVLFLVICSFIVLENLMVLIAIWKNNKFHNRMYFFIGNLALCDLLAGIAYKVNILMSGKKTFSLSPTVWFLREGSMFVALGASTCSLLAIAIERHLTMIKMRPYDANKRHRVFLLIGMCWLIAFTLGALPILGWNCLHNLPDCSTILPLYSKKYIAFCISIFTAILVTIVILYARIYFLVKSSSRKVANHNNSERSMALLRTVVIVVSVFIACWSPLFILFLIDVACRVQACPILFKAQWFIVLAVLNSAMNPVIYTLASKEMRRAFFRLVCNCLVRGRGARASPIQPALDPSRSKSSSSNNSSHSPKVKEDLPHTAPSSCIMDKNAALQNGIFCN
Sequence of Sphingosine 1-phosphate receptor 5 (Q9H228 whole entry): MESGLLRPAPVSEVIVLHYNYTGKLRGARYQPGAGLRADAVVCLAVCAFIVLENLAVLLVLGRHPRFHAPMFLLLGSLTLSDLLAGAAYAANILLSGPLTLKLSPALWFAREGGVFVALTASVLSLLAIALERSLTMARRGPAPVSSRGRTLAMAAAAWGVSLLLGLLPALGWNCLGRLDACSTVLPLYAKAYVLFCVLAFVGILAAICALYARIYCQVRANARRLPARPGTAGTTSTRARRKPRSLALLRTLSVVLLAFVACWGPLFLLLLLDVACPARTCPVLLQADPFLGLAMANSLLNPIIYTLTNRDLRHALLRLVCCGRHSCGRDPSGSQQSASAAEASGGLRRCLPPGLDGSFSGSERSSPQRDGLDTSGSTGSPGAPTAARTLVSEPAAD

EC50 [2]: 0.5 nM | concentration at 3 h [3]: 67 ng/mL | Kp at 2 h [4]: 0.64 | concentration at 6 h [5]: 170 ng/mL | EC50 [7]: 753 nM | concentration at 6 h [8]: 622 ng/mL | EC50 [10]: 145 nM | fraction unbound at 6 h [12]: < 0.001 | Cp (Plasma): BLD | concentration at 2 h [13]: 783 ng/mL | microsomal CLint at 1 µM [15]: 28 µL/min/mg | concentration at 24 h [16]: 25 ng/mL | concentration at 6 h [17]: 49 ng/mL | Kp at 6 h [18]: 1.69 | CL free (Liver microsome): 14000 µL/min/mg | concentration at 3 h [19]: 722 ng/mL | concentration at 6 h [21]: 1030 ng/g | concentration at 3 h [22]: 210 ng/mL
SMILES: CCc1cc(-c2noc(-c3cc(C)c(CN(C)CC(C)C)s3)n2)cc(C)c1OC[C@@H](O)CNC(=O)CO
Activity (Rattus norvegicus [1]): 4% | Activity (Rattus norvegicus [6]): -70% | Activity (Rattus norvegicus [9]): 4% | Ratio EC50 [11]: 290 | Activity (Rattus norvegicus [14]): -33% | Activity (Rattus norvegicus [20]): -59%
